Activity calls are given as the source filed them. No cut-off for these calls is given here.
Legend:
Type in all cases: functional, cell-based
[1] = system: H9; experiment: Compound was tested for anti-HIV activity in H9 cell line; Not active; conditions: Homo sapiens
[2] = system: HL-60; experiment: Inhibition of human promyelocytic leukemic cell (HL-60) by […]-microculture tetrazolium assay
Outline: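 HL-60 cells exposed 4 days to five or six concentrations of each nucleoside, in duplicate. Then PMS-XTT mixture (0.075 mM PMS with 1 mg/mL XTT) added for 6 h at 37 °C. Absorbance at 450 and 630 nm. Median inhibitory concentration (IC50) derived.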

[3] = system: HL-60; experiment: Inhibition of human promyelocytic leukemic cell (HL-60) trypan blue exclusion assay
Outline: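 HL-60 growth inhibition by trypan blue exclusion, five or six concentrations per nucleoside, in duplicate. Median inhibitory concentration (IC50) derived.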

[4] = system: H9; experiment: Anti-HIV activity in H9 cell line; Not active; conditions: Homo sapiens
[5] = system: MT4; experiment: Compound was tested for anti-HIV activity in MT-4 cell line; Not active; conditions: Homo sapiens
[6] = system: H9; experiment: Compound was tested for anti-HIV activity in H9 cell line; Active; conditions: Homo sapiens

Row | SMILES | Activity [1] | IC50 [2] [µM] | IC50 [3] [µM] | Activity [4] | Activity [5] | Activity [6]
1 | Cc1cn([C@@H]2O[C@H](CO)[C@@H](OC(c3ccccc3)(c3ccccc3)c3ccccc3)[C@H]2OC(c2ccccc2)(c2ccccc2)c2ccccc2)c(=O)[nH]c1=O | inactive | > 1000 | > 1000 | – | – | –
2 | Cc1cn([C@@H]2O[C@H](CO)C[C@H]2F)c(=O)[nH]c1=O | – | > 1000 | > 1000 | inactive | – | –
3 | Cc1cn(C2OC(CO)C[C@@H]2F)c(=O)[nH]c1=O (some centres undefined) | – | > 1000 | > 1000 | inactive | – | –
4 | Cc1cn(C2OC(COC(=O)c3ccccc3)C(F)C2F)c(=O)[nH]c1=S (centres undefined) | – | > 1000 | > 1000 | inactive | – | –
5 | Cc1cn(C2OC(COC(c3ccccc3)(c3ccccc3)c3ccccc3)CC2F)c(=O)nc1N (centres undefined) | – | > 1000 | > 1000 | inactive | – | –
6 | Cc1cn2c(nc1=O)O[C@H]1[C@H](OC(=S)n3ccnc3)[C@@H](COC(c3ccccc3)(c3ccccc3)c3ccccc3)O[C@H]12 | – | > 1000 | > 1000 | inactive | – | –
7 | Cc1cn(C2OC(COC(c3ccccc3)(c3ccccc3)c3ccccc3)C(N=[N+]=[N-])C2O)c(=O)[nH]c1=O (centres undefined) | – | > 1000 | > 1000 | inactive | – | –
8 | Cc1cn([C@@H]2O[C@H](COC(=O)c3ccccc3)[C@@H](O)[C@@H]2F)c(=O)[nH]c1=O | – | > 1000 | > 1000 | inactive | – | –
9 | Cc1cn2c(nc1=O)O[C@@H]1[C@H](F)[C@H]2O[C@@H]1COC(=O)c1ccccc1 | – | > 1000 | > 1000 | inactive | – | –
10 | Cc1cn([C@@H]2O[C@H](CO)[C@@H](N=[N+]=[N-])[C@H]2F)c(=O)[nH]c1=O | – | > 1000 | > 1000 | inactive | – | –
11 | Cc1cn([C@@H]2O[C@H](COC(c3ccccc3)(c3ccccc3)c3ccccc3)[C@@H]3O[C@@H]32)c(=O)[nH]c1=O | – | > 1000 | > 1000 | inactive | – | –
12 | Cc1cn(C2OC(COC(c3ccccc3)(c3ccccc3)c3ccccc3)C(F)C2O)c(=O)[nH]c1=O (centres undefined) | – | > 1000 | > 1000 | inactive | – | –
13 | Cc1cn([C@@H]2O[C@H](COC(c3ccccc3)(c3ccccc3)c3ccccc3)[C@H](O)[C@H]2F)c(=O)[nH]c1=O | – | > 1000 | > 1000 | inactive | – | –
14 | Cc1cn([C@@H]2O[C@H](CO)C[C@H]2F)c(=O)nc1N | – | > 1000 | > 1000 | inactive | – | –
15 | Cc1cn([C@@H]2O[C@H](CO)[C@@H](O)[C@@H]2O)c(=O)[nH]c1=O | – | > 1000 | > 1000 | inactive | – | –
16 | Cc1cn2c(nc1=O)OC1CC(COC(c3ccccc3)(c3ccccc3)c3ccccc3)OC12 (centres undefined) | – | > 1000 | > 1000 | inactive | – | –
17 | Cc1cn(C2OC(COC(=O)c3ccccc3)C(F)C2F)c(=O)[nH]c1=O (centres undefined) | – | > 1000 | > 1000 | inactive | – | –
18 | Cc1cn(C2OC(COC(c3ccccc3)(c3ccccc3)c3ccccc3)C(F)C2N=[N+]=[N-])c(=O)[nH]c1=O (centres undefined) | – | > 1000 | > 1000 | inactive | – | –
19 | Cc1cn([C@@H]2O[C@H](CO)[C@@H](O)[C@@H]2F)c(=O)[nH]c1=O [5-METHYL-2'-FLUOROARAURACIL] | – | > 1000 | > 1000 | inactive | – | –
20 | Cc1cn(C2OC(COC(c3ccccc3)(c3ccccc3)c3ccccc3)CC2O)c(=O)[nH]c1=O (centres undefined) | – | > 1000 | > 1000 | inactive | – | –
21 | Cc1cn([C@H]2C[C@H](OS(C)(=O)=O)[C@@H](COS(C)(=O)=O)O2)c(=O)[nH]c1=O | – | > 1000 | > 1000 | inactive | – | –
22 | Cc1cn([C@@H]2O[C@H](COC(c3ccccc3)(c3ccccc3)c3ccccc3)[C@@H](OS(C)(=O)=O)[C@H]2OS(C)(=O)=O)c(=O)[nH]c1=O | – | > 1000 | > 1000 | inactive | – | –

Row | SMILES | Activity [1] | IC50 [2] [µM] | IC50 [3] [µM] | Activity [4] | Activity [5] | Activity [6]
23 | Cc1cn([C@@H]2O[C@H](CO)[C@@H](N=[N+]=[N-])[C@@H]2F)c(=O)[nH]c1=O | – | – | – | inactive | inactive | –
24 | Cc1cn([C@@H]2O[C@H](COC(c3ccccc3)(c3ccccc3)c3ccccc3)C[C@H]2F)c(=O)[nH]c1=O | – | > 1000 | > 1000 | inactive | – | –
25 | Cc1cn([C@@H]2O[C@H](CO)[C@@H](F)[C@@H]2F)c(=O)[nH]c1=O | – | > 1000 | > 1000 | inactive | – | –
26 | Cc1cn(C2OC(COC(c3ccccc3)(c3ccccc3)c3ccccc3)CC2F)c(=O)nc1-n1cncn1 (centres undefined) | – | > 1000 | > 1000 | inactive | – | –
27 | CC(=O)OCC1OC(n2cc(C)c(=O)[nH]c2=O)CC1F (centres undefined) | – | > 1000 | > 1000 | inactive | – | –
28 | Cc1cn(C2CC(F)C(COS(C)(=O)=O)O2)c(=O)[nH]c1=O (centres undefined) | – | > 1000 | > 1000 | inactive | – | –
29 | Cc1cn(C2OC(COC(c3ccccc3)(c3ccccc3)c3ccccc3)C(N=[N+]=[N-])C2F)c(=O)[nH]c1=O (centres undefined) | – | > 1000 | > 1000 | inactive | – | –
30 | Cc1cn(C2OC(COC(c3ccccc3)(c3ccccc3)c3ccccc3)C(F)C2F)c(=O)[nH]c1=O (centres undefined) | – | > 1000 | > 1000 | inactive | – | –
31 | Cc1cn([C@H]2C[C@H](F)[C@@H](CO)O2)c(=O)[nH]c1=O | – | – | – | – | – | Active
32 | Cc1cn2c(nc1=O)O[C@@H]1[C@H](F)[C@H]2O[C@@H]1COC(c1ccccc1)(c1ccccc1)c1ccccc1 | – | > 1000 | > 1000 | inactive | – | –
33 | Cc1cn([C@@H]2O[C@H](COC(c3ccccc3)(c3ccccc3)c3ccccc3)[C@H](O)[C@H]2N=[N+]=[N-])c(=O)[nH]c1=O | – | > 1000 | > 1000 | inactive | – | –
34 | Cc1cn2c(nc1=O)O[C@@H]1C[C@H]2O[C@@H]1CO | – | > 1000 | > 1000 | inactive | – | –
35 | Cc1cn([C@@H]2O[C@H](COC(c3ccccc3)(c3ccccc3)c3ccccc3)[C@@H](OS(C)(=O)=O)[C@@H]2F)c(=O)[nH]c1=O | – | > 1000 | > 1000 | inactive | – | –
36 | Cc1cn2c(nc1=O)O[C@H]1[C@H](O)[C@@H](COC(c3ccccc3)(c3ccccc3)c3ccccc3)O[C@H]12 | – | > 1000 | > 1000 | inactive | – | –
37 | Nc1ccn([C@@H]2O[C@H](CO)C[C@@H]2F)c(=O)n1 | – | – | – | – | – | Active
38 | Cc1cn(C2OC(CO)C(F)C2F)c(=O)nc1N (centres undefined) | – | 234 | 123 | inactive | – | –
39 | Cc1cn2c(nc1=O)O[C@@H]1C[C@H]2O[C@@H]1COS(C)(=O)=O | – | > 1000 | > 1000 | inactive | – | –
40 | Cc1cn([C@@H]2O[C@H](CO)[C@@H](F)[C@H]2F)c(=O)[nH]c1=O | – | > 1000 | > 1000 | inactive | – | –
41 | Cc1cn([C@@H]2O[C@H](CO)[C@@H](F)[C@H]2N=[N+]=[N-])c(=O)[nH]c1=O | – | > 1000 | > 1000 | inactive | – | –
42 | Cc1cn([C@@H]2O[C@H](CO)C=C2F)c(=O)[nH]c1=O | – | > 1000 | > 1000 | inactive | – | –
43 | Cc1cn([C@@H]2O[C@H](COC(=O)c3ccccc3)[C@@H](OS(C)(=O)=O)[C@@H]2F)c(=O)[nH]c1=O | – | > 1000 | > 1000 | inactive | – | –

From ChEMBL document CHEMBL1125694, “Fluorinated sugar analogues of potential anti-HIV-1 nucleosides” (J Med Chem, 1991)
